Publication PMC10552104 (ACS Omega, 2023)

Legend:
Assay type in all cases: cell-based
[1] = system: DU145 prostate cancer cell line; assay: MTT cytotoxicity assay, DU145; conditions: Homo sapiens, DU-145, 24 h, read-out: IC50 DU145
In short: (§1)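 IC50 values in μM, reported as mean ± S.D. from the table footnote; the same footnote covers the three cancer lines and the normal CHO–K1 line. The full series of test compounds was screened on each line.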

[2] = system: HepG2 hepatocellular carcinoma cells; assay: MTT cytotoxicity assay, HepG2; conditions: Homo sapiens, HepG2, 24 h, read-out: IC50 HepG2
In short: as §1

[3] = system: B16 melanoma cancer cell line; assay: MTT cytotoxicity assay, B16; conditions: Mus musculus, B16, 24 h, read-out: IC50 B16
In short: as §1

**Q.** What does the source list for `c1ccc(C(c2c[nH]c3ccccc23)c2c[nH]c3ccccc23)cc1` [1a, 3,3′-(Phenylmethylene)bis(1H-indole)]?
**A.** IC50 [1]: 5.24 ± 0.67 µM; IC50 [2]: 4.62 ± 0.03 µM; IC50 [3]: 9.88 ± 1.19 µM

**Q.** Which IC50 [1] does the source give for `COc1ccc2[nH]cc(C(c3ccc(C)cc3)c3c[nH]c4ccc(OC)cc34)c2c1` [1c, 3,3′-(p-Tolylmethylene)bis(5-methoxy-1H-indole)] here?
**A.** 2.02 ± 0.74 µM

**Q.** What about the IC50 [2] of the same compound?
**A.** 5.47 ± 0.56 µM

**Q.** And the IC50 [3]?
**A.** 36 ± 1.09 µM

**Q.** Which results are given for `COc1ccc(C(c2c[nH]c3ccc(C#N)cc23)c2c[nH]c3ccc(C#N)cc23)cc1` [1g, 3,3′-((4-Methoxyphenyl)methylene)bis(1H-indole-5-carbonitrile)]?
**A.** IC50 [1]: 8.13 ± 0.77 µM; IC50 [2]: 6.33 ± 1.8 µM; IC50 [3]: 9.82 ± 0.52 µM

**Q.** With `COc1ccc(C(c2c(-c3ccccc3)[nH]c3ccccc23)c2c(-c3ccccc3)[nH]c3ccccc23)cc1OC` [1i, 3,3′-((3,4-Dimethoxyphenyl)methylene)bis(2-phenyl-1H-indole)] as the compound, how does the IC50 [1] read?
**A.** 10.3 ± 0.87 µM

**Q.** And the IC50 [2]?
**A.** 7.43 ± 1.6 µM

**Q.** And the IC50 [3]?
**A.** 15.9 ± 0.25 µM

**Q.** Which IC50 [1] does the source give for `O=[N+]([O-])c1ccc(C(c2c[nH]c3ccccc23)c2c[nH]c3ccccc23)cc1` [1k, 3,3′((4-Nitrophenyl)methylene)bis(1H-indole)] here?
**A.** 1.09 ± 0.92 µM

**Q.** What about the IC50 [2] of the same compound?
**A.** 5.28 ± 0.24 µM

**Q.** And the IC50 [3]?
**A.** 29.2 ± 2.38 µM

**Q.** With `c1ccc2c(C(c3c[nH]c4ccccc34)c3c[nH]c4ccccc34)cccc2c1` [1m, 3,3′-(Naphthalen-1-ylmethylene)bis(1H-indole)] as the compound, how does the IC50 [1] read?
**A.** 8.18 ± 0.74 µM

**Q.** What about the IC50 [2] of the same compound?
**A.** 7.54 ± 1.19 µM

**Q.** What about the IC50 [3] of the same compound?
**A.** 9.49 ± 1.97 µM

**Q.** For `c1ccc2c(C(c3c[nH]c4ccccc34)c3c[nH]c4ccccc34)c3ccccc3cc2c1` [1n, 3,3′-(Anthracen-9-ylmethylene)bis(1H-indole)], which IC50 [1] is on record?
**A.** 6.87 ± 1.06 µM

**Q.** And the IC50 [2]?
**A.** 11.9 ± 0.1 µM

**Q.** And the IC50 [3]?
**A.** 13.6 ± 0.92 µM

**Q.** Which IC50 [1] does the source give for `c1coc(C(c2c[nH]c3ccccc23)c2c[nH]c3ccccc23)c1` [1o, 3,3′-(Furan-2-ylmethylene)bis(1H-indole)] here?
**A.** 60.8 ± 1.24 µM

**Q.** And the IC50 [2]?
**A.** 5.87 ± 0.3 µM

**Q.** And the IC50 [3]?
**A.** 16.1 ± 0.79 µM

**Q.** Which results are given for `Brc1ccc2[nH]cc(C(c3ccco3)c3c[nH]c4ccc(Br)cc34)c2c1` [1p, 3,3′-(Furan-2-ylmethylene)bis(5-bromo-1H-indole)]?
**A.** IC50 [1]: 19.4 ± 0.88 µM; IC50 [2]: 11.4 ± 1.37 µM; IC50 [3]: 19.7 ± 0.87 µM

**Q.** What does the source list for `c1ccc(-c2[nH]c3ccccc3c2C(c2ccco2)c2c(-c3ccccc3)[nH]c3ccccc23)cc1` [1q, 3,3′-(Furan-2-ylmethylene)bis(2-phenyl-1H-indole)]?
**A.** IC50 [1]: 39.5 ± 1.02 µM; IC50 [2]: 5 ± 0.01 µM; IC50 [3]: 23.5 ± 7 µM

**Q.** Which results are given for `Cc1[nH]c2ccccc2c1C(c1cccs1)c1c(C)[nH]c2ccccc12` [1r, 3,3′-(Thiophen-2-ylmethylene)bis(2-methyl-1H-indole)]?
**A.** IC50 [1]: 21.2 ± 2.01 µM; IC50 [2]: 5.82 ± 0.5 µM; IC50 [3]: 15.7 ± 2.1 µM

**Q.** With `COc1cc(C(c2c[nH]c3ccccc23)c2c[nH]c3ccccc23)cc(OC)c1O` [1s, 4-(Di(1H-indol-3-yl)methyl)-2,6-dimethoxyphenol] as the compound, how does the IC50 [1] read?
**A.** 22.6 ± 0.98 µM

**Q.** What about the IC50 [2] of the same compound?
**A.** 7.01 ± 0.53 µM

**Q.** And the IC50 [3]?
**A.** 7.02 ± 0.32 µM

**Q.** For `COc1ccc(C(c2c[nH]c3ccccc23)c2c[nH]c3ccccc23)cc1OC` [1t, 3,3′-((3,4-Dimethoxyphenyl)methylene)bis(1H-indole)], which IC50 [1] is on record?
**A.** 12.2 ± 0.96 µM

**Q.** And the IC50 [2]?
**A.** 8.12 ± 0.87 µM

**Q.** What about the IC50 [3] of the same compound?
**A.** 8.14 ± 1.45 µM

**Q.** Which IC50 [1] does the source give for `COc1cccc2c1C(=O)c1c(O)c3c(c(O)c1C2=O)C[C@@](O)(C(=O)CO)C[C@@H]3O[C@H]1C[C@H](N)[C@H](O)[C@H](C)O1` [doxorubicin, reference compound] here?
**A.** 0.7 ± 0.13 µM

**Q.** And the IC50 [2]?
**A.** 0.6 ± 0.12 µM

**Q.** What about the IC50 [3] of the same compound?
**A.** 0.8 ± 0.12 µM
